# GPR7 antag – human neuropeptides B/W receptor 1 antagonism. inhibition, % at 4.4 µM. AID 1861. GPR7-expressing cells, fluorescence antagonist assay. hit rate 1.1% among 290,000. P48145; in the data active means inhibition above about 16%, passing the limit was not always enough;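 further: cells stimulated with the agonist NPW; 0% = agonist with vehicle and 100% = vehicle without agonist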
# Target sequence (P48145 whole entry, looked up): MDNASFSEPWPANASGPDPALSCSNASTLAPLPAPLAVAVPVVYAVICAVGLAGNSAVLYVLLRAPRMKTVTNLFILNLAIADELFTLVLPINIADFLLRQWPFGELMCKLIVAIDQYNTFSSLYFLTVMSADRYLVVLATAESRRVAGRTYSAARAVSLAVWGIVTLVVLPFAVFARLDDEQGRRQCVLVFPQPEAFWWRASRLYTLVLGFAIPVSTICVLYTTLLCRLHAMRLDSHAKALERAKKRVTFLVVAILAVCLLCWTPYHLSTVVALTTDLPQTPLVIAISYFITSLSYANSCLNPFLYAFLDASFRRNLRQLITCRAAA
# MPTP inh – inhibitors of mitochondrial permeability transition pore. isolated mouse mitochondria, Ca2+ swelling absorbance, 30 min. inhibition, % at 10 µM. hit rate 1.4% among 360,000. AID 602449;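 active means inhibition of 50% or more, scaled per plate between neutral and stimulator controls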;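 further: 0% = DMSO wells given calcium and 100% = 1 mM EGTA wells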
# TAAR1 agonist – human TAAR1 agonism. CHO RD-HGA16 TAAR1, Fluo-8 calcium fluorescence; vehicle wells 0%, saturating PEA agonist 100%. activation, % at 3 µM. hit rate 0.99% among 360,000. AID 624467;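 active means activation above the mean activation of all test compounds in the run plus 3 SD, cut at about 38% in these data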
# Target sequence (Q96RJ0 whole entry, looked up): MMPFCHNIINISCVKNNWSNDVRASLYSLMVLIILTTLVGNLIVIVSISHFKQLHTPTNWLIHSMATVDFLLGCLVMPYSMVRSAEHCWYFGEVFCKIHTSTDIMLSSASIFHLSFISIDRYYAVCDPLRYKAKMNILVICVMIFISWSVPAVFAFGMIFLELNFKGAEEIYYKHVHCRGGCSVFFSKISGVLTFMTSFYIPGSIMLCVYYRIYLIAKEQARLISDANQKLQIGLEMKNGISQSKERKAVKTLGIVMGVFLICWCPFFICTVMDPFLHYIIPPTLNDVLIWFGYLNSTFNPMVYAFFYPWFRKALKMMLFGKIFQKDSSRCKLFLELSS
#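 System: CHO-derived RD-HGA16 cells with stable Gα16 and human TAAR1 / Times: 17-24 h plating, Fluo-8 75 min 37 °C, 30 min RT / Technique: calcium-sensitive Fluo-8 signal, excitation 470-495, emission 515-575 nm / Measure: % activation relative to PEA EC100 response / Benchmarks: DMSO and PEA EC100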
# DAGLB inhibitor – diacylglycerol lipase beta (human) inhibition; inhibition, % at 5.17 µM; Q8NCG7; AID 504411; HEK293T DAGLB membrane lysate, EnzChek fluorogenic substrate; hit rate 0.059% among 340,000; in the data active means inhibition above about 34%;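 further: 0% = enzyme with vehicle and 100% = wells lacking enzyme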
# TAAR1 antag – antagonists of human TAAR1; Q96RJ0; CHO RD-HGA16 TAAR1, Fluo-8 calcium fluorescence, antagonist; inhibition, % at 3 µM; hit rate 1.5% among 360,000;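 active means inhibition above a per-plate cutoff, the mean inhibition of test compounds on that plate plus 3 SD, cut at about 49% in these data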;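 further: 0% = DMSO plus EC80 beta-PEA response and 100% = DMSO alone without agonist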
#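 Test system: hTAAR1-expressing CHO RD-HGA16 cells, Gα16-coupled; Probe or stimulus: EC80 β-phenethylamine stimulus; Compound dosing: single nominal final test compound concentration of 3 µM; Timing: 140 s kinetic read after compound, 140 s after agonist; Signal: Fluo-8 calcium-sensitive fluorescence; Measure: % inhibition of agonist calcium response; Controls: DMSO and EC80 PEA controls.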
# GPR7 antag conf – confirmation of human GPR7 antagonists; shares compounds with GPR7 antag; GPR7-expressing cells, calcium fluorescence antagonist mode; inhibition, % at 4.4 µM; hit rate 52% among 2,400; AID 1952; in the data active means inhibition above about 24%;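 further: stimulated with the GPR7 agonist NPW; 0% = agonist plus vehicle and 100% = vehicle alone without agonist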
# MCHR1 antagonist – antagonizes human MCHR1, a GPR7 antagonist counter-screen; shares compounds with GPR7 antag; MCHR1-expressing cells, fluorescence antagonist assay; inhibition, % at 4.4 µM; hit rate 62% among 2,400; in the data active means inhibition above about 22%;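 further: 0% = vehicle with agonist and 100% = vehicle without agonist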
# * = called active by the depositor; . = not tested or not shown. Compounds with a hit are over-represented: about 4% of the library has one in this group of screens.
SMILES,GPR7 antag,MPTP inh,TAAR1 agonist,DAGLB inhibitor,TAAR1 antag,GPR7 antag conf,MCHR1 antagonist
COc1cccc(Nc2ncnc3sc(C)cc23)c1,30*,1,1,2,-3,-17,11
CCOC1=C2[C@@H](CN(S(=O)(=O)c3ccc(C)cc3)[C@H]2c2ccccc2Cl)[C@H]2C(=O)N(Cc3ccccc3)C(=O)[C@H]2C1,.,1,1,.,-8,.,.
CN(C)CCCCOc1ccc(Br)cc1Cl,29*,30,7,2,-1,17,18
N#Cc1nc(COc2ccc(F)cc2)oc1N1CCN(Cc2ccccc2)CC1,35*,0,0,-11,-8,33*,52*
CNS(=O)(=O)c1cccc(C(=O)OCC(=O)NC(C)CCc2ccccc2)c1 (centres undefined),10,1,0,2,-2,.,.
CCOc1ccc(-n2c(-c3ccc(OC)cc3)c[n+]3c2CCCCC3)cc1,36*,10,1,0,18,55*,49*
CCC(CC)c1nc(C#N)c(NCc2ccccc2)o1,31*,2,3,-3,-13,11,28*
COc1ccc(C(CCNCc2ccc(F)cc2)c2ccc(F)cc2)cc1 (centres undefined),39*,4,25,0,46,50*,77*
Nc1nc2c(-c3ccc([N+](=O)[O-])cc3)nnn2c2ccccc12,.,.,0,.,6,.,.
COc1cccc(CN2CCN(C(=O)Nc3ccc([N+](=O)[O-])cc3)CC2)c1,29*,16,8,1,15,41*,68*
Cc1ccc(OCC(=O)Nc2ccccc2-c2ccccc2NC(=O)COc2ccc(C)cc2)cc1,-12,1,4,-5,-23,.,.
Fc1ccc(Nc2nnc(-c3ccncc3)s2)cc1Cl,.,8,9,.,-12,.,.
CCCN(CCC)Cc1cc(=O)oc2cc(C)c(C)cc12,.,1,-1,.,13,.,.
Oc1ccccc1C=NC(N=Cc1ccccc1O)c1ccccc1O (centres undefined),.,.,3,.,11,.,.
CCc1ccc(CN(Cc2cccnc2)C(=O)/C=C/c2ccc(OC)cc2)cc1,39*,1,-5,0,-29,32*,49*
COCCSc1ccccc1C(=O)Nc1ccncc1,57*,0,10,-3,-8,-9,-12
CCCNC(=O)C1(C)CCCN(C(=O)c2cc(F)ccc2C)C1 (centres undefined),.,0,0,.,-12,.,.
Cc1cccc(NS(=O)(=O)c2ccc(C(=O)NCC(c3ccccc3)N(C)C)cc2)c1C (centres undefined),33*,3,43*,4,28,47*,58*
Cc1nn(-c2ccccc2)c(N)c1Sc1ccc([N+](=O)[O-])cc1,23*,1,0,-5,10,33*,55*
CSC(=Cc1ccc(C(=O)c2ccc(C)cc2)n1C)S(C)=O (centres undefined),.,.,3,.,4,.,.
Cc1ccc(-n2c(SCC(=O)N3CCCCC3)nc(O)c(Cc3ccccc3)c2=O)cc1,25*,-2,3,1,-20,10,4
COc1ccc(-c2cc(C(=O)N(C)Cc3ccccc3)no2)cc1OC,31*,-1,.,0,.,-5,-24
C[C@@H]1CN([C@@H](C)CO)C(=O)CCCn2nncc2CO[C@H]1CN(C)CC1CC1,.,.,2,.,-7,.,.
CC(C)(C)c1ccc(C#C[C@@H]2C=C[C@@H](O)[C@@H](COC(=O)NCc3ccccc3)O2)cc1,.,.,1,.,-16,.,.
COc1cc(CN2CCC(C(=O)NC(c3ccc(F)cc3)c3ccc4ccccc4n3)CC2)cc(OC)c1 (centres undefined),.,1,14,.,-7,.,.
SMILES,GPR7 antag,MPTP inh,TAAR1 agonist,DAGLB inhibitor,TAAR1 antag,GPR7 antag conf,MCHR1 antagonist
O=C(COc1ccccc1F)N1CCc2ccccc2C1,26*,2,2,-3,7,34*,35*
COc1ccc2c(c1)[C@@]1(OCCC=C[C@H]1C)C(=O)N2CC1CC1,.,.,4,.,-6,.,.
CC(=O)C1=C(C)N(Cc2ccc(F)cc2)C(=S)NC1c1cccc(Cl)c1 (centres undefined),.,.,1,.,47,.,.
Cc1nc(C)c(-c2ccc(SCC(=O)Nc3cccc(Cl)c3)nn2)s1,33*,2,8,0,52*,48*,67*
CC(=O)OCCCNc1cc(Sc2nc3ccccc3s2)c2nonc2c1[N+](=O)[O-],-6,4,.,1,.,.,.
CCOC(=O)N(NC(=O)C(O)(c1ccccc1)c1ccccc1)c1ccccc1,31*,1,0,0,-34,19,28*
CSc1ncnc2c1ncn2CCCN1CCN(Cc2cccc3ccccc23)CC1,.,1,8,0,-17,.,.
O=C(Cc1ccc([N+](=O)[O-])cc1)OCc1ccc([N+](=O)[O-])cc1,44*,1,-5,-2,23,29*,64*
Cc1c(NC(=O)c2cc(-c3cccs3)nc3ccccc23)c(=O)n(-c2ccccc2)n1C,-14,1,20,1,46,.,.
O=C(Oc1cccc(Nc2ncnc3ccccc23)c1)c1cccnc1,9,1,11,0,31,.,.
CCCN(CC(=O)Nc1cccc(S(N)(=O)=O)c1)CC(=O)Nc1ccc(F)c(F)c1F,14,2,-4,-3,-2,.,.
CCOC(=O)CSc1nnc(CNc2cccc(Cl)c2)n1-c1ccccc1,0,2,6,0,12,.,.
CCc1nc2c(OCCC3CCCCC3)cccn2c1N(C)C(=O)c1cccs1,.,-1,-1,.,-4,.,.
COC(=O)[C@@]1(Cc2ccc(F)cc2)[C@H]2c3cc(C(=O)N(C)C)n(Cc4ccccc4)c3C[C@H]2CN1C(=O)c1ccccc1,.,.,14,.,0,.,18
COc1ccc(C(CNC(=O)c2ccc3c(c2)C(=O)N(CCC(C)C)C3=O)N2CCOCC2)cc1 (centres undefined),29*,-1,1,2,-1,-2,12
COc1ccc(NC(=O)c2cc3c(CO)cnc(C)c3oc2=Nc2cc(OC)cc(OC)c2)cc1,37*,4,0,2,-13,-21,-3
CCc1ccc(NC(=O)CSc2ccc(-c3sc(C)nc3C)nn2)cc1,31*,1,7,-4,22,41*,76*
CC(C)C[C@@H]1NC(=O)[C@@H]2CSCCS(=O)(=O)N2C1=O,.,.,1,.,-2,.,.
COc1ccc(-c2cc3ccccc3[nH]2)cc1,-6,2,0,5,6,.,.

# Screens (PubChem BioAssay)
